Assay outcomes from PubChem BioAssay.
V1aR counter: agonists of human V1a receptor, primary screen, counter-screen for OXTR agonist project, fluorescence, CHO-V1R cells | Vasopressin V1a receptor (Homo sapiens), P37288 | Fluo-8 calcium fluorescence, agonist mode; 0% DMSO, 100% 3 nM vasopressin | activation, % at 3 µM | 320,000 tested, 0.25% active;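 active = activation above the mean activation of all tested compounds plus 3 SD, per screening run, cut at about 20% in these data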;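 also: signal is peak over basal fluorescence ratio across a 100 second FLIPR read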
TAAR1 ag: human TAAR1 agonists, primary screen, Fluo-8 calcium fluorescence, CHO RD-HGA16 cells | activation, % at 3 µM | Trace amine-associated receptor 1 (Homo sapiens), Q96RJ0 | AID 624467, 2012 | 360,000 tested, 0.99% active | vehicle wells 0%, saturating PEA agonist 100%;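 active = activation above the mean activation of all test compounds in the run plus 3 SD, cut at about 38% in these data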
Target sequence (Q96RJ0 whole entry, looked up): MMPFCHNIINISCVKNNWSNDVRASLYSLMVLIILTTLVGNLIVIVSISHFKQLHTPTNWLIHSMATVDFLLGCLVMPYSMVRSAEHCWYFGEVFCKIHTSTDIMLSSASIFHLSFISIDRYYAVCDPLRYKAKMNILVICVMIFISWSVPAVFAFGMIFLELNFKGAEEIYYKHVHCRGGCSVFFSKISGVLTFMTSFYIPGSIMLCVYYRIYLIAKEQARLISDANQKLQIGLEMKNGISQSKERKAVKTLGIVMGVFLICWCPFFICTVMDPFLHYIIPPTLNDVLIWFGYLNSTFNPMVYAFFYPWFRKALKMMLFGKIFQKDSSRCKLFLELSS
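Test system: RD-HGA16 (CHO) cells co-expressing Gα16 and hTAAR1 / Benchmarks: DMSO vehicle as 0%, PEA at EC100 as 100% / Repeats: no replicates (n 1) / Measure: % activation from peak over basal fluorescence ratio, DMSO-to-PEA scaled / Timing: 17-24 h plating, Fluo-8 75 min 37 °C, 30 min RT / Technique: kinetic Fluo-8 calcium fluorescence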
TAAR1 antag: human TAAR1 antagonists, primary screen, Fluo-8 calcium fluorescence, CHO RD-HGA16 cells. Trace amine-associated receptor 1 (Homo sapiens), Q96RJ0. antagonist. inhibition, % at 3 µM. 360,000 tested, 1.5% active;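 active = inhibition above a per-plate cutoff, the mean inhibition of test compounds on that plate plus 3 SD, cut at about 49% in these data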;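 also: 0% = DMSO plus EC80 beta-PEA response and 100% = DMSO alone without agonist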
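Test system – hTAAR1-expressing CHO RD-HGA16 cells, Gα16-coupled · Also added – β-PEA at EC80 concentration, post-compound challenge · Compound – 3 µM, single point · Incubation – dye loading 75 min at 37 °C, then 30 min room temperature · Measured by – Fluo-8 intracellular calcium dye fluorescence, real-time kinetic reads · Benchmarks – vehicle and agonist controls · Replicates – singlicate, one well per test compound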
OXTR potentiate: human OXTR potentiators, primary screen, fluorescence, CHO-OTR cells, Fluo-8 calcium. Oxytocin receptor (Homo sapiens), P30559. Fluo-8 calcium fluorescence, potentiator mode; 0% = oxytocin EC15, 100% = EC100. activation, % at 3 µM. 320,000 tested, 0.061% active;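 active = activation above that plate's cutoff, the mean activation of tested compounds plus 3 SD, cut at about 6.6% in these data, passing the limit was not always enough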;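 also: 100% uses oxytocin at 75 nM as the full agonist control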
Target sequence (P30559 whole entry, looked up): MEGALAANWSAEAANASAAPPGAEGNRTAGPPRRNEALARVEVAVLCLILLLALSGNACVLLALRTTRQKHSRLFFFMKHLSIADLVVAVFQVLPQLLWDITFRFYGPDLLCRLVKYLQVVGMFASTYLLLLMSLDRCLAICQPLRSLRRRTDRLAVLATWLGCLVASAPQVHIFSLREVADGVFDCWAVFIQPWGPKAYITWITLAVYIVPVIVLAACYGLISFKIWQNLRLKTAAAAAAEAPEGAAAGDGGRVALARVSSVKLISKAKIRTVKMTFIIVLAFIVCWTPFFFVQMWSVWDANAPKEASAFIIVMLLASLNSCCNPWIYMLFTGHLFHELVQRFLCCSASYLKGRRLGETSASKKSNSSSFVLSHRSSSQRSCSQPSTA
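System: human OTR in CHO cells; Also added: sub-maximal oxytocin, roughly EC15; Timing: compound 6 min at room temperature before oxytocin, 100 s read; Technique: Fluo-8 intracellular calcium fluorescence, ex 470-495, em 515-575 nm; Controls: oxytocin EC15 low and EC100 high; Replication: singlicate.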
OXTR agonist: human OXTR agonists, primary screen, fluorescence, CHO-OTR cells, Fluo-8 calcium | 320,000 tested, 0.32% active | Fluo-8 calcium fluorescence; normalized: DMSO 0%, oxytocin 100% | activation, % at 3 µM;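 active = activation above the mean of all tested compounds plus 3 SD, cutoff set per screening run, cut at about 20% in these data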;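 also: peak over basal fluorescence ratio from a 100 s FLIPR kinetic read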
OXTR ag confirm: human OXTR agonists, confirmation, fluorescence, CHO-OTR cells, triplicate | shares compounds with OXTR agonist | Fluo-8 calcium fluorescence, agonist | activation, % at 3 µM | 390 tested, 20% active;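 active = mean activation above about 20% derived from the earlier single-dose screen, limit read from the data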;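 also: peak over minimum fluorescence ratio per well during a 100 second FLIPR read; 0% = DMSO alone and 100% = oxytocin high control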
V1aR counter 3x: V1a receptor agonists, calcium signal, counter-screen for OXTR agonist project, triplicate, fluorescence, CHO-V1R cells; shares compounds with OXTR agonist; Fluo-8 calcium fluorescence; activation, % at 3 µM; 390 tested, 10% active; AID 434991, 2010;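 active = mean activation over triplicate exceeds the hit threshold set in the earlier primary screen, cut at about 20% in these data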;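 also: peak over basal fluorescence ratio within a 100 second read; 0% = DMSO alone and 100% = 3 nM vasopressin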
Active calls of the source: *; / = no result given; ! = not active in a repeat. Sampled rows, rich in hits. Any-hit rate of the full collection: about 2.3%.

SMILES	V1aR counter	TAAR1 ag	TAAR1 antag	OXTR potentiate	OXTR agonist	OXTR ag confirm	V1aR counter 3x
COc1ccccc1CN1CC(C(=O)NCc2cc(C(C)C)no2)CCC1=O (stereo not drawn)	0.1	1.1	-6.7	0.8	0.5	/	/
Cc1ncc(CN2CCC(CO)(CCOc3ccccc3)CC2)s1	-0.4	1.4	-36.7	-6.8	20.5*	0.0	0.1
COc1ccc(C2=NO[C@@H]3C(=O)N(C4CCCCC4)C(=O)[C@H]23)cc1OC	17.5	12.3	22.6	-7.7	21.1*	12.2	13.0
CCCNC(=O)C(Cc1ccc(C(F)(F)P(=O)(OCC)OCC)cc1)NC(=O)c1ccc(C#N)cc1 (stereo not drawn)	0.1	12.4	-1.3	8.9	-0.8	/	/
Cc1ccccc1CC(=O)Nc1ccc(S(=O)(=O)N2CCN(C)CC2)cc1	3.0	14.9	-18.0	-0.3	2.3	/	/
C=CCN1C(=O)C(CC(=O)O)SC1=Nc1ccc(C(=O)O)cc1 (stereo not drawn)	1.2	0.1	-6.4	-5.8	-0.2	/	/
COc1ccc(NS(=O)(=O)c2ccc(C(=O)NCC3(N4CCOCC4)CCCCC3)cc2)cc1	17.5	57.4*	10.8	-9.4	23.8*	16.3	9.7
O=C(N/N=C/c1coc2ccccc2c1=O)c1ccc(Cl)cc1	1.0	-0.5	-2.1	3.9	0.4	/	/
COc1ccc(C(C)(C)C)cc1N1C(=O)[C@@H]2CSCCS(=O)(=O)N2C1=O	/	-1.3	-1.1	/	/	/	/
NC(=O)c1c(NC(=O)c2ccncc2)sc2c1CCCCCC2	12.6	29.6	9.3	-8.2	24.2*	14.4	21.1*
CCCC1(c2ccccc2)NC(=O)N(CC(=O)Nc2cc(C)ccc2OC)C1=O (stereo not drawn)	7.0	25.6	-5.8	-12.5	23.7*	9.6	4.3
CCN(c1ccccc1)S(=O)(=O)c1cc(C(=O)NCC(c2ccc(OC)cc2)N(C)C)ccc1C (stereo not drawn)	/	0.9	-13.5	/	/	/	/
NC(=O)c1cc(S(=O)(=O)NCc2ccc(F)cc2)cs1	1.0	2.1	-14.5	-6.4	20.0*	-0.2	0.0
N#CC1=C(N)OC2=C(C(=O)CCC2)C1c1cc2c(cc1Br)OCO2 (stereo not drawn)	0.1	1.0	-16.2	1.3	-0.4	/	/
COc1ccc2c(c1)CC/C(=C\c1ccc(OC)c(Cn3nc(C)cc3C)c1)C2=O	9.9	44.3*	23.2	-20.8	36.5*	7.9	8.4
CCCCNC(=O)C[C@@H]1C[C@@]2(C(=O)OC)CCCCC=C2N(Cc2ccco2)C1=O	/	2.7	-17.5	/	/	/	/
CCOc1ccc(Nc2nc(NCC3CCCO3)c3ccccc3n2)cc1 (stereo not drawn)	8.9	21.8	8.1	-25.6	20.1*	0.1	3.3
Nc1nonc1C(=O)NCCNCc1cc(Br)ccc1OCc1ccc(F)cc1	12.8	13.6	28.9	-8.2	19.8*	8.5	9.6
Cc1[nH]c2ccccc2c1/C=N/Nc1ccc([N+](=O)[O-])cc1	17.7	14.3	46.9	-6.3	21.3*	24.5*	34.6*
Cc1cccc(CN2CCN(C3CN(Cc4cn(Cc5ccc(C(F)(F)F)cc5)nn4)S(=O)(=O)C3)CC2)c1 (stereo not drawn)	/	7.3	2.5	/	/	/	/
CCCCC1(c2ccc(F)cc2)NC(=O)N(CC(=O)Nc2ccc(N3CCOCC3)cc2)C1=O (stereo not drawn)	12.5	37.4	28.9	-10.8	21.1*	9.8	8.5
CN1CCC(N(C)S(=O)(=O)c2ccc(NC(=O)COc3ccc(Br)cc3Cl)cc2)CC1	12.3	33.3	31.3	-16.7	24.9*	9.2	8.3
CCOC(=O)c1ccc(NS(=O)(=O)c2ccc3c(c2)n(C)c(=O)n3C)cc1	15.2	20.2	-1.3	-23.4	29.8*	3.8	5.1
CCCCCCCCN1C(=O)[C@@H](CC(=O)N2CCC(c3ccccc3)CC2)C[C@@]2(C(=O)OC)C1=C[C@H](C(C)(C)C)O[C@@H]2C	/	2.6	-31.6	/	/	/	/
O=C(Nc1ccccn1)c1cc(-c2cccc(Cl)c2)nc2ccccc12	-0.1	-0.3	48.1	-10.4	0.2	/	/
SMILES	V1aR counter	TAAR1 ag	TAAR1 antag	OXTR potentiate	OXTR agonist	OXTR ag confirm	V1aR counter 3x
COc1ccccc1C1/C(=C(\O)c2ccc3c(c2)OCCO3)C(=O)C(=O)N1Cc1cccnc1 (stereo not drawn)	0.1	-0.6	-16.0	-3.0	-0.6	/	/
CCn1ncc(C2=NOC(C(=O)NCC(C)C)C2)c1C (stereo not drawn)	-0.6	4.9	-10.9	-10.2	1.6	/	/
O=[N+]([O-])c1nn(-c2ccc3c(c2)OCCO3)n(O)c1=NCCC1=CCCCC1	-0.2	-0.4	-8.7	0.3	-1.9	/	/
O=C(Nc1ncc([N+](=O)[O-])s1)c1cccs1	12.5	7.2	-8.9	-21.9	20.7*!	9.5	11.5
CCc1ccccc1N(CC(=O)NC(C)(C)C)C(=O)CCC(=O)Nc1ccccn1	1.3	0.4	3.5	0.5	-0.8	/	/
CNC(=O)c1[nH]cnc1C(=O)Nc1cccc(OC)c1	0.5	5.5	5.1	-18.4	31.7*	-0.8	0.0
Cc1ccc(C2(C)NC(=O)N(CC(=O)N3CCc4ccccc43)C2=O)cc1 (stereo not drawn)	15.9	33.6	-9.7	-10.5	20.4*	14.0	12.5
O=c1[nH]c(=S)[nH]c2nc(-c3ccccc3)cnc12	-0.2	-1.0	-15.3	-0.6	-2.4	/	/
CC(=O)Oc1c(S(=O)(=O)c2ccc(C)cc2)c(C)nn1C(C)(C)C	-0.8	4.6	-1.3	-8.5	-1.7	/	/
Cc1ccc(S(=O)(=O)c2c(C)nn(C(C)(C)C)c2OC(=O)C(C)(C)C)cc1	5.5	25.8	-7.0	-16.5	21.2*	0.7	3.1
O=[N+]([O-])c1ccc(NC(=S)NCc2ccc(F)cc2)cc1	14.1	12.2	38.0	-26.8	22.3*	11.9	9.9
COc1ccc(Cl)cc1NC(=O)CN(C)C(=O)CN1C(=O)NC(C)(c2ccc3ccccc3c2)C1=O (stereo not drawn)	/	12.2	20.2	/	/	/	/
Cc1[nH]nc2c1C(c1ccccc1)N(Cc1ccccc1)C2=O (stereo not drawn)	/	2.4	-6.2	/	/	/	/
C=CCNc1ncnc2c1[nH]c1ccc(Cl)cc12	12.2	22.7	9.8	-6.5	21.6*	11.5	9.8
